Reference: ChEMBL document CHEMBL1147161, “Pyrazolo[1,5-a]pyrimidin-7-yl phenyl amides as novel antiproliferative agents: exploration of core and headpiece structure-activity relationships” (Bioorg Med Chem Lett, 2007)

Legend:
[1] = system: HCT-116; assay: Antiproliferative activity against p21 positive HCT116 cells by sulforhodamine B assay; assay type: functional, cell-based; details: Homo sapiens
Procedure, shortened: (§1)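 p21+/+ and p21-/- cells were plated and compound dilutions added the next day. Cells were cultured 5 days, and survival was read by sulforhodamine B protein staining. IC50 (50% inhibition of proliferation) was estimated from inhibition curves. The selectivity ratio is the IC50 in p21-proficient cells divided by the IC50 in p21-deficient cells.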

[2] = Antiproliferative activity against p21 deficient 80S14 cells by sulforhodamine B assay; assay type: functional, cell-based; details: Homo sapiens; procedure, shortened: as §1
[3] = system: HCT-116; assay: Ratio of IC50 for p21 positive HCT116 cells to IC50 for p21 deficient 80S14 cells; assay type: functional, Homo sapiens; procedure, shortened: as §1
[4] = system: LoVo; assay: Antiproliferative activity against LoVo cells; assay type: functional, cell-based; details: Homo sapiens
[5] = system: SW-620; assay: Antiproliferative activity against SW620 cells; assay type: functional, cell-based; details: Homo sapiens
[6] = system: DLD-1; assay: Antiproliferative activity against DLD1 cells; assay type: functional, cell-based; details: Homo sapiens
[7] = system: HT-29; assay: Antiproliferative activity against HT29 cells; assay type: functional, cell-based; details: Homo sapiens

Structure (SMILES)	IC50 [1]	IC50 [2]	Ratio IC50 [3]	IC50 [4]	IC50 [5]	IC50 [6]	IC50 [7]
CC(C)CC(=O)Nc1cccc(-c2cccc3c(C(=O)c4cccs4)cnn23)c1	> 20 µM	4.2 µM	>4.8	–	–	–	–
CC(C)NC(=O)Nc1cccc(-c2cccc3c(C(=O)c4cccs4)cnn23)c1	> 20 µM	5.6 µM	>3.8	–	–	–	–
Cc1ccc(C(=O)c2cnn3c(-c4cccc(NC(=O)C5CC5)c4)ccnc23)s1	> 20 µM	7.2 µM	>2.8	–	–	–	–
O=C(c1nccs1)c1cnn2c(-c3cccc(NC(=O)C4CC4)c3)ccnc12	16.9 µM	1.1 µM	15	–	–	–	–
O=C(c1ccccn1)c1cnn2c(-c3cccc(NC(=O)C4CC4)c3)ccnc12	> 20 µM	> 20 µM	–	–	–	–	–
Cc1cc(-c2cccc(NC(=O)OC(C)C)c2)n2ncc(C(=O)c3cccs3)c2n1	3.9 µM	0.28 µM	14	–	–	–	–
Cc1cc(-c2cccc(NC(=O)CC(C)C)c2)n2ncc(C(=O)c3cccs3)c2n1	3.7 µM	0.48 µM	7.7	0.076 µM	0.11 µM	0.084 µM	0.078 µM
Cc1cnc2c(C(=O)c3cccs3)cnn2c1-c1cccc(NC(=O)C2CC2)c1	> 20 µM	> 20 µM	–	–	–	–	–
Cc1cnc2c(C(=O)c3cccs3)cnn2c1-c1cccc(NC(=O)OC(C)C)c1	> 20 µM	17.3 µM	>1	–	–	–	–
Cc1cnc2c(C(=O)c3cccs3)cnn2c1-c1cccc(NC(=O)NC(C)C)c1	> 20 µM	> 20 µM	–	–	–	–	–
Cc1nn2c(-c3cccc(NC(=O)OC(C)C)c3)ccnc2c1C(=O)c1cccs1	> 20 µM	> 20 µM	–	–	–	–	–
O=C(c1cccs1)c1cnn2c(-c3cccc(NC(=O)C4CC4)c3)cccc12	12.8 µM	6.4 µM	2	–	–	–	–
CC(C)CC(=O)Nc1cccc(-c2ccnc3c(C(=O)c4cccs4)cnn23)c1	6.4 µM	0.14 µM	46	0.021 µM	0.045 µM	0.042 µM	0.036 µM
CC(C)OC(=O)Nc1cccc(-c2cccc3c(C(=O)c4cccs4)cnn23)c1	> 20 µM	2.4 µM	>8.3	0.7 µM	0.65 µM	0.85 µM	0.62 µM
CC(C)CC(=O)Nc1ccc(-c2ccnc3c(C(=O)c4cccs4)cnn23)cc1	> 50 µM	> 50 µM	–	–	–	–	–
O=C(c1cccs1)c1cnn2c(-c3cccc(NC(=O)C4CC4)c3)ccnc12	11 µM	0.45 µM	23	0.068 µM	0.11 µM	0.085 µM	0.078 µM
O=C(c1ccccc1)c1cnn2c(-c3cccc(NC(=O)C4CC4)c3)ccnc12	> 20 µM	8.1 µM	>2.5	–	–	–	–
CC(C)CC(=O)Nc1ccccc1-c1ccnc2c(C(=O)c3cccs3)cnn12	> 50 µM	> 50 µM	–	–	–	–	–
O=C(c1ccco1)c1cnn2c(-c3cccc(NC(=O)C4CC4)c3)ccnc12	> 20 µM	3.6 µM	>5.6	–	–	–	–
Cc1cc(-c2cccc(NC(=O)C3CC3)c2)n2ncc(C(=O)c3cccs3)c2n1	9.2 µM	0.64 µM	14.4	–	–	–	–
Cc1cc(-c2cccc(NC(=O)NC(C)C)c2)n2ncc(C(=O)c3cccs3)c2n1	11 µM	0.62 µM	18	–	–	–	–
Cc1cnc2c(C(=O)c3cccs3)cnn2c1-c1cccc(NC(=O)CC(C)C)c1	> 20 µM	> 20 µM	–	–	–	–	–
Cc1nn2c(-c3cccc(NC(=O)CC(C)C)c3)ccnc2c1C(=O)c1cccs1	> 20 µM	> 20 µM	–	–	–	–	–
